Converted amounts (≈) assume the structure as drawn.
Experiments:
Type in all cases: functional
Aspergillus niger [1] = assay: Antifungal activity against Aspergillus niger MTCC 282 assessed as zone of inhibition at 100 ug by agar well diffusion method; conditions: read-out: IZ
In short: (§1)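 Agar well diffusion on potato dextrose agar. Plates were spread with 0.5 mL of a week-old culture of the test organism, and 6 mm wells were cut with a cork borer. Compounds were dissolved in DMSO at different concentrations and added to the wells, with controls included. Plates were held at 27 °C for 48 h, and inhibition zone diameters were read in mm. Three to four replicates per treatment.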

Rhizopus arrhizus [2] = assay: Antifungal activity against Rhizopus oryzae MTCC 262 assessed as zone of inhibition at 100 ug by agar well diffusion method; conditions: read-out: IZ; in short: as §1
[3] = test system: Staphylococcus epidermidis; assay: Antibacterial activity against Staphylococcus epidermidis MTCC 2639 by broth dilution method
In short: (§2)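 MIC determined by broth dilution following NCCL standards. Penicillin and streptomycin were tested in parallel under identical conditions.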

Aspergillus niger [4] = assay: Antifungal activity against Aspergillus niger MTCC 282 assessed as zone of inhibition at 150 ug by agar well diffusion method; conditions: read-out: IZ; in short: as §1
Pseudomonas aeruginosa = assay: Antibacterial activity against Pseudomonas aeruginosa MTCC 741 by broth dilution method; in short: as §2
Diutina rugosa [5] = assay: Antifungal activity against Candida rugosa NCIM 3462 assessed as zone of inhibition at 100 ug by agar well diffusion method; conditions: read-out: IZ; in short: as §1
Saccharomyces cerevisiae [6] = assay: Antifungal activity against Saccharomyces cerevisiae MTCC 36 assessed as zone of inhibition at 150 ug by agar well diffusion method; conditions: read-out: IZ; in short: as §1
Escherichia coli = assay: Antibacterial activity against Escherichia coli MTCC 443 by broth dilution method; in short: as §2
Rhizopus arrhizus [7] = assay: Antifungal activity against Rhizopus oryzae MTCC 262 assessed as zone of inhibition at 150 ug by agar well diffusion method; conditions: read-out: IZ; in short: as §1
Bacillus subtilis = assay: Antibacterial activity against Bacillus subtilis MTCC 441 by broth dilution method; in short: as §2
Candida albicans [8] = assay: Antifungal activity against Candida albicans MTCC 227 assessed as zone of inhibition at 100 ug by agar well diffusion method; conditions: read-out: IZ; in short: as §1
Saccharomyces cerevisiae [9] = assay: Antifungal activity against Saccharomyces cerevisiae MTCC 36 assessed as zone of inhibition at 100 ug by agar well diffusion method; conditions: read-out: IZ; in short: as §1
Diutina rugosa [10] = assay: Antifungal activity against Candida rugosa NCIM 3462 assessed as zone of inhibition at 150 ug by agar well diffusion method; conditions: read-out: IZ; in short: as §1
Candida albicans [11] = assay: Antifungal activity against Candida albicans MTCC 227 assessed as zone of inhibition at 150 ug by agar well diffusion method; conditions: read-out: IZ; in short: as §1
Staphylococcus aureus = assay: Antibacterial activity against Staphylococcus aureus MTCC 96 by broth dilution method; in short: as §2
Klebsiella pneumoniae = assay: Antibacterial activity against Klebsiella pneumoniae MTCC 618 by broth dilution method; in short: as §2

Compound	MIC [3] [µg/mL]	MIC (Pseudomonas aeruginosa) [µg/mL]	MIC (Escherichia coli) [µg/mL]	MIC (Bacillus subtilis) [µg/mL]	MIC (Staphylococcus aureus) [µg/mL]	MIC (Klebsiella pneumoniae) [µg/mL]	zone of inhibition at 100 µg/disc (Aspergillus niger [1]) [mm]	zone of inhibition at 100 µg/disc (Rhizopus arrhizus [2]) [mm]	zone of inhibition at 150 µg/disc (Aspergillus niger [4]) [mm]	zone of inhibition at 100 µg/disc (Diutina rugosa [5]) [mm]	zone of inhibition at 150 µg/disc (Saccharomyces cerevisiae [6]) [mm]	zone of inhibition at 150 µg/disc (Rhizopus arrhizus [7]) [mm]	zone of inhibition at 100 µg/disc (Candida albicans [8]) [mm]	zone of inhibition at 100 µg/disc (Saccharomyces cerevisiae [9]) [mm]	zone of inhibition at 150 µg/disc (Diutina rugosa [10]) [mm]	zone of inhibition at 150 µg/disc (Candida albicans [11]) [mm]
O=c1cc(CO)oc(C(c2ccccc2)c2c[nH]c3ccccc23)c1O (stereo not given)	150 (≈ 432 µM)	150 (≈ 432 µM)	150 (≈ 432 µM)	150 (≈ 432 µM)	150 (≈ 432 µM)	75 (≈ 216 µM)	10	0	14	6	0	0	0	0	9	0
COc1ccc(C(c2oc(CO)cc(=O)c2O)c2c(C)[nH]c3ccccc23)cc1 (stereo not given)	150 (≈ 383 µM)	150 (≈ 383 µM)	150 (≈ 383 µM)	150 (≈ 383 µM)	150 (≈ 383 µM)	150 (≈ 383 µM)	0	0	0	0	0	0	0	0	0	0
Cc1[nH]c2ccccc2c1C(c1cccc(Oc2ccccc2)c1)c1oc(CO)cc(=O)c1O (stereo not given)	150 (≈ 331 µM)	75 (≈ 165 µM)	75 (≈ 165 µM)	150 (≈ 331 µM)	18.8 (≈ 41.3 µM)	75 (≈ 165 µM)	9	0	14	11	14	0	9	10	16	14
COc1cc(C(c2oc(CO)cc(=O)c2O)c2c(C)[nH]c3ccccc23)ccc1O (stereo not given)	150 (≈ 368 µM)	150 (≈ 368 µM)	150 (≈ 368 µM)	150 (≈ 368 µM)	150 (≈ 368 µM)	150 (≈ 368 µM)	0	0	0	0	0	0	0	0	0	0
Cc1[nH]c2ccccc2c1C(c1ccc2ccccc2c1)c1oc(CO)cc(=O)c1O (stereo not given)	150 (≈ 365 µM)	150 (≈ 365 µM)	150 (≈ 365 µM)	150 (≈ 365 µM)	150 (≈ 365 µM)	150 (≈ 365 µM)	0	0	0	0	0	0	0	0	0	0
COc1ccc(C(c2oc(CO)cc(=O)c2O)c2c[nH]c3ccc(Cl)cc23)cc1 (stereo not given)	150 (≈ 364 µM)	4.68 (≈ 11.4 µM)	4.68 (≈ 11.4 µM)	150 (≈ 364 µM)	2.34 (≈ 5.68 µM)	18.8 (≈ 45.5 µM)	14	0	20	0	21	0	11	16	0	16
COc1ccc(C(c2oc(CO)cc(=O)c2O)c2c(-c3ccccc3)[nH]c3ccccc23)cc1 (stereo not given)	150 (≈ 331 µM)	75 (≈ 165 µM)	75 (≈ 165 µM)	150 (≈ 331 µM)	37.5 (≈ 82.7 µM)	150 (≈ 331 µM)	10	0	14	10	14	0	9	9	14	12
O=c1cc(CO)oc(C(c2ccccc2O)c2c(-c3ccccc3)[nH]c3ccccc23)c1O (stereo not given)	150 (≈ 341 µM)	18.8 (≈ 42.7 µM)	37.5 (≈ 85.3 µM)	150 (≈ 341 µM)	4.68 (≈ 10.6 µM)	75 (≈ 171 µM)	0	0	0	0	16	0	10	12	0	14
C[C@@H]1[C@H](O)[C@@H](C)/C=C/C=C/C=C/C=C/C=C/C=C/C=C/[C@H](O[C@@H]2O[C@H](C)[C@@H](O)[C@H](N)[C@@H]2O)C[C@@H]2O[C@](O)(C[C@@H](O)C[C@@H](O)[C@H](O)CC[C@@H](O)C[C@@H](O)CC(=O)O[C@H]1C)C[C@H](O)[C@H]2C(=O)O [AMPHOTERICIN B]							25	24		22			23.5	22		
CN[C@@H]1[C@H](O[C@H]2[C@H](O[C@H]3[C@H](O)[C@@H](O)[C@H](N=C(N)N)[C@@H](O)[C@@H]3N=C(N)N)O[C@@H](C)[C@]2(O)C=O)O[C@@H](CO)[C@H](O)[C@H]1O [STREPTOMYCIN]	3.12 (≈ 5.37 µM)	1.56 (≈ 2.69 µM)	6.25 (≈ 10.7 µM)	6.25 (≈ 10.7 µM)	6.25 (≈ 10.7 µM)	3.12 (≈ 5.37 µM)										

The next lines start with results.

MIC [3] [µg/mL]	MIC (Pseudomonas aeruginosa) [µg/mL]	MIC (Escherichia coli) [µg/mL]	MIC (Bacillus subtilis) [µg/mL]	MIC (Staphylococcus aureus) [µg/mL]	MIC (Klebsiella pneumoniae) [µg/mL]	Compound	zone of inhibition at 100 µg/disc (Aspergillus niger [1]) [mm]	zone of inhibition at 100 µg/disc (Rhizopus arrhizus [2]) [mm]	zone of inhibition at 150 µg/disc (Aspergillus niger [4]) [mm]	zone of inhibition at 100 µg/disc (Diutina rugosa [5]) [mm]	zone of inhibition at 150 µg/disc (Saccharomyces cerevisiae [6]) [mm]	zone of inhibition at 150 µg/disc (Rhizopus arrhizus [7]) [mm]	zone of inhibition at 100 µg/disc (Candida albicans [8]) [mm]	zone of inhibition at 100 µg/disc (Saccharomyces cerevisiae [9]) [mm]	zone of inhibition at 150 µg/disc (Diutina rugosa [10]) [mm]	zone of inhibition at 150 µg/disc (Candida albicans [11]) [mm]
18.8 (≈ 49.7 µM)	75 (≈ 199 µM)	150 (≈ 397 µM)	150 (≈ 397 µM)	37.5 (≈ 99.4 µM)	75 (≈ 199 µM)	COc1ccc(C(c2oc(CO)cc(=O)c2O)c2c[nH]c3ccccc23)cc1 (stereo not given)	0	0	0	6	0	0	0	0	9	0
18.8 (≈ 42.7 µM)	75 (≈ 171 µM)	75 (≈ 171 µM)	150 (≈ 341 µM)	37.5 (≈ 85.3 µM)	75 (≈ 171 µM)	O=c1cc(CO)oc(C(c2cccc(Oc3ccccc3)c2)c2c[nH]c3ccccc23)c1O (stereo not given)	11	7	16	13	19	10	14	14	18	19
18.8 (≈ 47.4 µM)	18.8 (≈ 47.4 µM)	18.8 (≈ 47.4 µM)	150 (≈ 379 µM)	37.5 (≈ 94.7 µM)	75 (≈ 189 µM)	Cc1[nH]c2ccccc2c1C(c1ccc(Cl)cc1)c1oc(CO)cc(=O)c1O (stereo not given)	8	7	12	0	0	10	0	0	0	0
18.8 (≈ 41.1 µM)	37.5 (≈ 82.2 µM)	37.5 (≈ 82.2 µM)	150 (≈ 329 µM)	18.8 (≈ 41.1 µM)	75 (≈ 164 µM)	COc1ccc(C(c2oc(CO)cc(=O)c2O)c2c[nH]c3ccc(Br)cc23)cc1 (stereo not given)	12	0	18	13	16	0	13	10	19	18
18.8 (≈ 49.9 µM)	37.5 (≈ 99.9 µM)	9.38 (≈ 25 µM)	18.8 (≈ 49.9 µM)	9.38 (≈ 25 µM)	75 (≈ 200 µM)	CCC(c1oc(CO)cc(=O)c1O)c1c(-c2ccccc2)[nH]c2ccccc12 (stereo not given)	0	0	0	0	20	0	0	14	0	0
3.12 (≈ 9.35 µM)	12.5 (≈ 37.4 µM)	12.5 (≈ 37.4 µM)	1.56 (≈ 4.67 µM)	1.56 (≈ 4.67 µM)	6.25 (≈ 18.7 µM)	CC1(C)S[C@@H]2[C@H](NC(=O)Cc3ccccc3)C(=O)N2[C@H]1C(=O)O [PENICILLIN G]										

Reference: ChEMBL document CHEMBL1287779, “Indium(III) chloride catalyzed three-component coupling reaction: a novel synthesis of 2-substituted aryl(indolyl)kojic acid derivatives as potent antifungal and antibacterial agents” (2010)
